Measurements taken from ChEMBL document CHEMBL4406835, “Discovery of dual-acting opioid ligand and TRPV1 antagonists as novel therapeutic agents for pain” (Eur J Med Chem, 2019).
The source made the active and inactive calls. The rule behind the calls is not given here.

What was measured:
[1] = biological target: T1, Transient receptor potential cation channel subfamily V member 1 (Homo sapiens, UniProt Q8NER1); experiment: Displacement of [3H]RTX from recombinant human TRPV1 expressed in CHO cells incubated for 60 mins by liquid scintillation counter; format: cell-based
T1 sequence (Q8NER1 whole entry): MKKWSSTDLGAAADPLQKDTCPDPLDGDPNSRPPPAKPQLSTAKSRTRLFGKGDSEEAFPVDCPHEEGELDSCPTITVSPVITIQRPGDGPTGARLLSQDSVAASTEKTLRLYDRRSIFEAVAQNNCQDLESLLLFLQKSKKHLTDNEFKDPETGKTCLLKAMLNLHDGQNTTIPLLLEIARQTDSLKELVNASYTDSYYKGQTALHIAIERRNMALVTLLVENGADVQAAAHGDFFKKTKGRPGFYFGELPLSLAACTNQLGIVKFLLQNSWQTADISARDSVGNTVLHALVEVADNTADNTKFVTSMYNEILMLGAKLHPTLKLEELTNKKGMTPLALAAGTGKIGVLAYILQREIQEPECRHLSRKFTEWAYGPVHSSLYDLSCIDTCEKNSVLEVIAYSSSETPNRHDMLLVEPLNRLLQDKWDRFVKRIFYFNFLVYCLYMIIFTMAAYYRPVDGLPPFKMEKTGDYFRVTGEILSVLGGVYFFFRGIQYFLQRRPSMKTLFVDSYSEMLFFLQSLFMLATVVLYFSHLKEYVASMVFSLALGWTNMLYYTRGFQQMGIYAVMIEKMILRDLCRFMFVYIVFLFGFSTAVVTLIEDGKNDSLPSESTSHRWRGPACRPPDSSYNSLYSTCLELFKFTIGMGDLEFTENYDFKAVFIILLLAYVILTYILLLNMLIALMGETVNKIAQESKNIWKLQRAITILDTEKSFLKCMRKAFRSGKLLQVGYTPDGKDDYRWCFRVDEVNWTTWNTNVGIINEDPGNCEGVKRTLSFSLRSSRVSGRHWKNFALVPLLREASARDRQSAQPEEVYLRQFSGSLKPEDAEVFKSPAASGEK
In short: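 Pellets from human TRPV1 CHO cells (Tet-Off, induced 48 h) in DPBS with Ca2+/Mg2+ and BSA 0.25 mg/mL. Incubated with [3H]RTX 100 pM and varied competitor, 60 min at 37 °C. Nonspecific binding defined with unlabelled RTX 100 nM. Chilled, glycoprotein added, membranes pelleted by centrifugation, scintillation counted. Ki from Hill equation fit. Mean of ≥3 experiments.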

[2] = biological target: T1, Transient receptor potential cation channel subfamily V member 1; experiment: Agonist activity at recombinant human TRPV1 expressed in CHO cells assessed as increase in calcium uptake incubated for 5 mins in presence of 45Ca2+ and capsaicin by liquid scintillation counter; format: cell-based
Mu-type opioid receptor = Mu-type opioid receptor (Homo sapiens, UniProt P35372); experiment: Displacement of [3H]-DAMGO from full length human MOR expressed in chem5 cells incubated for 60 mins by liquid scintillation counter; format: cell-based
Chain of Mu-type opioid receptor (P35372 whole entry): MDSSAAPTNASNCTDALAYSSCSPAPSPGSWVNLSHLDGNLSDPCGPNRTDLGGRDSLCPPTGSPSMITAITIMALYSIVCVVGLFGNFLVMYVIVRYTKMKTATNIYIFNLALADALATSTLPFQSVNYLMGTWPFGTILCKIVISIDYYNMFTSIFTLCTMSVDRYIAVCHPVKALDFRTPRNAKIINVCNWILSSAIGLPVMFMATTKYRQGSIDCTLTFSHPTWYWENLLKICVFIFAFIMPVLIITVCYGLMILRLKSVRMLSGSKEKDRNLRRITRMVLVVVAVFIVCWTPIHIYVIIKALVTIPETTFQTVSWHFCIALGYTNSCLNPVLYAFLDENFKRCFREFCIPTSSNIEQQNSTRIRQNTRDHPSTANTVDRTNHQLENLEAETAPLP

Mus musculus [3] = experiment: Antinociceptive activity in ip dosed ICR mouse assessed as reduction in pain response of paw licking and biting pretreated for 30 mins followed by formalin treatment and measures after 0 to 5 mins by formalin test; format: functional
In short: (§1)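 Male ICR mice, 20-25 g, 6-8 per group. Compound i.p. 30 min before 20 μL of 2% formalin in 0.9% saline into dorsal right hindpaw. Licking and biting time summed per 5 min block over 30 min. Early phase 0-5 min, late phase 20-30 min. ED50 derived from dose-response.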

Mus musculus [4] = experiment: Antinociceptive activity in ip dosed ICR mouse assessed as reduction in pain response of paw licking and biting pretreated for 30 mins followed by formalin treatment and measures after 20 to 30 mins by formalin test; format: functional; in short: as §1
Mus musculus [5] = experiment: Antinociceptive activity in ICR mouse assessed as reduction of pain behaviour at 40 mg/kg, ip pretreated for 30 mins followed by formalin treatment and measured after 20 to 30 mins by formalin test; format: functional, organism-based
In short: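 Male ICR mice, 20-25 g, in groups of 6-8. Compound given i.p. 30 min before 20 μL of 2% formalin in 0.9% saline injected into the dorsal right hindpaw. Licking and biting time is summed in 5-min blocks over 30 min. Late phase is 20-30 min after injection.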

Mus musculus [6] = experiment: Antinociceptive activity in ip dosed ICR mouse assessed as reduction in capsaicin-induced paw licking pretreated for 30 mins followed by capsaicin treatment and measured for 5 mins; format: functional, organism-based
In short: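 Male ICR mice, 20-25 g, in groups of 3-4. Compound or vehicle given i.p. 30 min before intraplantar capsaicin (3 μg/paw in 10 μl) into the right hind paw. Time spent licking the injected paw is recorded over 5 min. Results are given as mean ± SEM and compared with vehicle.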

Mus musculus [7] = experiment: Antinociceptive activity in ICR mouse assessed as reduction in capsaicin-induced paw licking at 20 mg/kg, ip pretreated for 30 mins followed by capsaicin treatment and measured for 5 mins relative to control; format: functional
In short: (§2)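 Male ICR mice, 20-25 g, 3-4 per group. Pretreated i.p. with compound or vehicle 30 min before intraplantar capsaicin 3 μg/paw in 10 μL into right hind paw. Licking time recorded for 5 min and expressed as % inhibition versus vehicle. Mean ± SEM.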

Mus musculus [8] = experiment: Antinociceptive activity in ICR mouse assessed as reduction in capsaicin-induced paw licking at 40 mg/kg, ip pretreated for 30 mins followed by capsaicin treatment and measured for 5 mins relative to control; format: functional; in short: as §2
Mus musculus [9] = experiment: Antinociceptive activity in ICR mouse assessed as reduction in paw licking time at 30 mg/kg, ip pretreated for 30 mins followed by formalin treatment and measures after 0 to 5 mins by formalin test relative to control; format: functional
In short: (§3)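 Male ICR mice, 20-25 g. Compound i.p. 30 min before 20 μL of 2% formalin in 0.9% saline into dorsal right hindpaw. Licking time scored at 0-5 min (early) and 20-30 min (late) and expressed as % decrease versus vehicle. n = 3-4, mean ± SEM.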

Mus musculus [10] = experiment: Antinociceptive activity in ICR mouse assessed as reduction in paw licking time at 30 mg/kg, ip pretreated for 30 mins followed by formalin treatment and measures after 20 to 30 mins by formalin test relative to control; format: functional; in short: as §3
Mus musculus [11] = experiment: (§4) Antinociceptive activity in ICR mouse assessed as reduction in paw licking time at 30 mg/kg, ip pretreated with 10 mg/kg, ip mu opioid receptor antagonist, naloxone 15 mins prior to compound treatment and 30 mins later treated with formalin and measured after 0 to 5 mins by formalin test relative to control; format: functional
In short: (§5)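 Male ICR mice, 20-25 g, 3-4 per group. Naloxone 10 mg/kg i.p. given 15 min before test article or vehicle i.p. Formalin paw test 30 min later: 20 μL of 2% formalin into right hindpaw. Licking scored at 0-5 min and 20-30 min and compared with vehicle. Mean ± SEM.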

Mus musculus [12] = experiment: as §4, with “after 20” for “after 0”, “to 30” for “to 5”; format: functional; in short: as §5
[13] = biological target: T1, Transient receptor potential cation channel subfamily V member 1; experiment: Antagonist activity at recombinant human TRPV1 expressed in CHO cells assessed as as inhibition of capsaicin-induced calcium uptake incubated for 5 mins in presence of 45Ca2+ by liquid scintillation counter; format: cell-based
In short: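 CHO cells stably expressing human TRPV1 (Tet-Off) induced 48 h in tetracycline-free medium. Uptake run in DMEM with BSA 0.25 mg/mL and 45Ca2+ 37 kBq/mL, with capsaicin 30 nM plus increasing test concentrations, 5 min at 37 °C. Cells washed, lysed in RIPA, counted. Four wells per point, Hill fit. ID50 converted to Ki by Cheng-Prusoff. Mean of ≥3 experiments.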

## CN(C)C1(Cc2ccccc2)CCN(c2cc(C(F)(F)F)ccc2CNC(=O)Nc2cccc3c2CC(O)CC3)CC1 (configuration not stated)
[1]
  Ki: 0.95 nM
[2]; cho
  EC50: Not Active
Mu-type opioid receptor
  Ki: 261 nM

## CN(C)C1(Cc2ccccc2)CCN(c2cc(C(F)(F)F)ccc2CNC(=O)Nc2cccc3ccc(O)cc23)CC1
[1]
  Ki: 0.46 nM
[2]; cho
  EC50: Not Active
Mu-type opioid receptor
  Ki: 137 nM

## CN(C)C1(Cc2ccccc2)CCN(c2cc(C(F)(F)F)ccc2CNC(=O)Nc2ccc3cnccc3c2)CC1
[1]
  Ki: 62 nM
[2]; cho
  EC50: Not Active
Mu-type opioid receptor
  Ki: 17 nM

## CC1CCN(c2nc(C(F)(F)F)ccc2CNC(=O)[C@@H](C)c2ccc(NS(C)(=O)=O)c(F)c2)CC1 (racemic)
[1]
  Ki: 7.9 nM
[2]; cho
  EC50: Not Active

## CN(C)C1(Cc2ccccc2)CCN(c2cc(C(F)(F)F)ccc2CNC(=O)Nc2cccc3cnccc23)CC1
[1]
  Ki: 0.67 nM
[2]; cho
  EC50: Not Active
Mu-type opioid receptor
  Ki: 507 nM

## CN(C)C1(Cc2ccccc2)CCN(c2cc(C(F)(F)F)ccc2CNC(=O)Nc2ccc(CNS(C)(=O)=O)c(F)c2)CC1
[1]
  Ki: 16.4 nM
[2]; cho
  EC50: Not Active
Mu-type opioid receptor
  Ki: 322 nM

## CN(C)C1(Cc2ccccc2)CCN(c2cc(C(F)(F)F)ccc2CNC(=O)Nc2cccc3[nH]c(=O)ccc23)CC1
[1]
  Ki: 1.67 nM
[2]; cho
  EC50: Not Active
Mu-type opioid receptor
  Ki: 240 nM

## CN(C)C1(Cc2ccccc2)CCN(c2cc(C(F)(F)F)ccc2CNC(=O)Nc2cccc3ncccc23)CC1
[1]
  Ki: 10.8 nM
[2]; cho
  EC50: Not Active
Mu-type opioid receptor
  Ki: 29 nM
Mus musculus [3]
  Activity: Dose-dependent effect
  ED50: 23.9 mg/kg
Mus musculus [4]
  Activity: Dose-dependent effect
  ED50: 10.5 mg/kg
Mus musculus [5]
  inhibition: Active
Mus musculus [6]
  inhibition: Dose-dependent effect
Mus musculus [7]
  inhibition in vivo at 20 mg/kg: 64.8%
Mus musculus [8]
  inhibition in vivo at 40 mg/kg: 89.6%
Mus musculus [9]
  inhibition in vivo at 30 mg/kg: 52.5%
Mus musculus [10]
  inhibition in vivo at 30 mg/kg: 90.2%
Mus musculus [11]
  inhibition (INH): 5.7%
Mus musculus [12]
  inhibition (INH): 47.9%

## CN(C)C1(Cc2ccccc2)CCN(c2cc(C(F)(F)F)ccc2CNC(=O)Nc2ccc(CO)c(F)c2)CC1
[1]
  Ki: 27.9 nM
[2]; cho
  EC50: Not Active
Mu-type opioid receptor
  Ki: 240 nM

## CN(C)C1(Cc2ccccc2)CCN(c2cc(C(F)(F)F)ccc2CNC(=O)Nc2cccc3ccncc23)CC1
[1]
  Ki: 12.3 nM
[2]; cho
  EC50: Not Active
Mu-type opioid receptor
  Ki: 205 nM

## CN(C)C1(Cc2ccccc2)CCN(c2cc(C(F)(F)F)ccc2CNC(=O)Nc2ccc(NS(C)(=O)=O)c(F)c2)CC1
[1]
  Ki: 1160 nM
[2]; cho
  EC50: Not Active
[13]
  inhibition: Active
Mu-type opioid receptor
  Ki: 368 nM

## CN(C)C1(Cc2ccccc2)CCN(c2cc(C(F)(F)F)ccc2CNC(=O)Nc2ccc3c(c2)OCC3)CC1
[1]
  Ki: 41.4 nM
[2]; cho
  EC50: Not Active
Mu-type opioid receptor
  Ki: 225 nM

## CN(C)C1(Cc2ccccc2)CCN(c2cc(C(F)(F)F)ccc2CNC(=O)Nc2ccc3ccncc3c2)CC1
[1]
  Ki: 7.33 nM
[2]; cho
  EC50: Not Active
Mu-type opioid receptor
  Ki: 177 nM

## CN(C)C1(Cc2ccccc2)CCN(c2cc(C(F)(F)F)ccc2CNC(=O)Nc2ccc(CNS(N)(=O)=O)c(F)c2)CC1
[1]
  Ki: 15.3 nM
[2]; cho
  EC50: Not Active
Mu-type opioid receptor
  Ki: 72.4 nM

## CN(C)C1(Cc2ccccc2)CCN(c2cc(C(F)(F)F)ccc2CNC(=O)Nc2cccc3c(=O)[nH]ccc23)CC1
[1]
  Ki: 111 nM
[2]; read-out: EC50
  EC50: 43.7 nM
[13]
  Ki: Not Active
Mu-type opioid receptor
  Ki: 105 nM

## CN(C)C1(Cc2ccccc2)CCN(c2cc(C(F)(F)F)ccc2CNC(=O)Nc2ccc3cccnc3c2)CC1
[1]
  Ki: 14.1 nM
[2]; cho
  EC50: Not Active
Mu-type opioid receptor
  Ki: 166 nM

## CN(C)C1(Cc2ccccc2)CCN(c2cc(C(F)(F)F)ccc2CNC(=O)NCc2ccc(NS(C)(=O)=O)c(F)c2)CC1
[1]
  Ki: 266 nM
[2]; cho
  EC50: Not Active
Mu-type opioid receptor
  Ki: 76.2 nM

## CC(C(=O)NCc1ccc(C(F)(F)F)cc1N1CCC(Cc2ccccc2)(N(C)C)CC1)c1ccc(NS(C)(=O)=O)c(F)c1 (configuration not stated)
[1]
  Ki: 3.79 nM
[2]; cho
  EC50: Not Active
Mu-type opioid receptor
  Ki: 428 nM
